Assay results taken from article PMC12573768 (RSC Advances, 2025).
Like-named read-outs stand apart in the source and are kept apart here. One block for each molecule: values may come before it.

What was measured:
[1] = system: fructosamine formation in BSA-fructose model; assay: Fructosamine inhibition, NBT assay, BSA-fructose model; format: biochemical; details: 50 °C 24 hours
Outline: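 Test compound and BSA-fructose solution mixed 1:1 and incubated at 50 °C for 24 h, with aminoguanidine as positive control. Incubated mixture was treated with 300 μM NBT in 0.1 M sodium carbonate, pH 10.6, at 37 °C for 15 min, then absorbance read at 530 nm. Inhibition was calculated with control and sample blanks. Run in triplicate; mean ± SEM.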

[2] = system: AGEs formation in BSA-fructose model; assay: AGEs inhibition, fluorescence, BSA-fructose model; format: biochemical; details: 50 °C 24 hours
Outline: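 Test compound and BSA-fructose solution mixed 1:1 and incubated at 50 °C for 24 h, with aminoguanidine as positive control. An aliquot of the mixture was diluted fivefold and fluorescence read at excitation 375 nm and emission 440 nm. Inhibition was calculated from control, control blank, sample and sample blank intensities. Run in triplicate; IC50 derived; mean ± SEM.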

[3] = target: T1, porcine pancreatic α-amylase (Sus scrofa, UniProt P00690); assay: α-Amylase inhibitory activity; format: biochemical
T1 sequence (P00690 16-511): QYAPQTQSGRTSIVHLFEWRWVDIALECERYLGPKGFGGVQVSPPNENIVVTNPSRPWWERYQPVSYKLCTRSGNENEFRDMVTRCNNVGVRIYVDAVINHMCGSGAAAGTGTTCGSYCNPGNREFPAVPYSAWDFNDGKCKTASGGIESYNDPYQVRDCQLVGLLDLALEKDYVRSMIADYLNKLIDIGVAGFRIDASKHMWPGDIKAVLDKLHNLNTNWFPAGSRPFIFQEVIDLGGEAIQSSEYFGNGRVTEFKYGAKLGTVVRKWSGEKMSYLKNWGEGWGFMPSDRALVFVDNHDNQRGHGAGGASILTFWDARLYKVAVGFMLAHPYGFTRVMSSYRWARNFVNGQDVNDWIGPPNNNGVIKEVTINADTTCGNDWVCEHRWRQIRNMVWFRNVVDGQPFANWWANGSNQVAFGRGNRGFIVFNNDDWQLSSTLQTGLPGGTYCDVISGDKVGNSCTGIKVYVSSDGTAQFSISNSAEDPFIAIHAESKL

[4] = Free radical scavenging activity; details: for IC50: read-out: (IC50 ± SEM) Antioxidant activity (DPPH radical)
Outline: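 Test compound in DMSO mixed with 0.2 mM DPPH in 95% methanol (1:3 by volume) and held 1 h in the dark at room temperature. Absorbance read at 517 nm; scavenging calculated relative to control, with ascorbic acid as reference. IC50 from non-linear regression; triplicate; mean ± SEM.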

α-glucosidase [5] = target: T2, α-glucosidase (Saccharomyces cerevisiae, UniProt P53341); assay: α-Glucosidase inhibitory activity; format: biochemical
[6] = cited from earlier work; for Stability improvement compared to ester form: rat plasma, Yang et al. ref 58
[7] = in vivo study by Wang et al. ref 55; cited from earlier work
C57BL/KsJ-db/db mice = details: Jung et al. ref 52; cited from earlier work
Caco-2 monolayer = details: Caco-2 cell model ref 55; cited from earlier work
α-glucosidase [8] = target: T2, α-glucosidase; details: vs EGCG, Liu et al. ref 37; cited from earlier work
α-amylase = target: T3, α-amylase (Sus scrofa, UniProt P00690); details: vs EGCG, Liu et al. ref 37; cited from earlier work
T3 sequence (P00690 16-511): T1 sequence (P00690 16-511)

[9] = Stability under physiological conditions; format: physicochemical; details: 200 μM, 1X PBS pH 7.4, 37 °C, 10 days
Outline: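 Test compound at 200 μM in 1X PBS, pH 7.4, incubated at 37 °C. A sample taken immediately was extracted three times with ethyl acetate, evaporated and stored at −20 °C; a second sample was extracted likewise after 10 days. Both residues were analysed by LC-MS on a C18 column.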

3T3-L1 cells = assay: MTT cytotoxicity assay; format: cell-based; details: 3T3-L1, up to 50 μM, 12 hours
Outline: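 3T3-L1 cells grown in DMEM with 10% FBS, 1% penicillin–streptomycin and 0.2% amphotericin at 37 °C, 5% CO2. Seeded at 2.0 × 10^4 cells/well overnight, PBS-washed, then exposed to test compound (0–50 μM in DMEM) for 12 h. After washing, 0.05% MTT in DMEM for 3 h; formazan dissolved in DMSO and read at 590 nm (reference 620 nm). IC50 by non-linear regression; triplicate.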

T2 sequence (P53341 whole entry): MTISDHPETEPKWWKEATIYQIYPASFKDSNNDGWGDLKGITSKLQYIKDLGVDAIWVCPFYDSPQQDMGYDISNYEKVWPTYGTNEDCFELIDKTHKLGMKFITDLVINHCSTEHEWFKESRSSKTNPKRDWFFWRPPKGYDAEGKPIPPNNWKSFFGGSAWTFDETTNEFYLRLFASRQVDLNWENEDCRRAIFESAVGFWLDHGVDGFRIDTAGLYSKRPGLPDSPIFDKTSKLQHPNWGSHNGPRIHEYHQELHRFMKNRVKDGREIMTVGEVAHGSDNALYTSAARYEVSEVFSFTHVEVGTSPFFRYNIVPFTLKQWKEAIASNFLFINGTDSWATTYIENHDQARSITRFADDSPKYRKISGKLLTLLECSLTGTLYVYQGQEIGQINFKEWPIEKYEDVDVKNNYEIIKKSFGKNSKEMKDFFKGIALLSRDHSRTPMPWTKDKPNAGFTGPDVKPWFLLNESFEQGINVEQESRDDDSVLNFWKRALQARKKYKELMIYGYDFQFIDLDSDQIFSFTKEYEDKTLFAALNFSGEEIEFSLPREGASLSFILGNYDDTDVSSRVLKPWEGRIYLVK

Molecule: N=C(N)NN [AG, Aminoguanidine, reference compound]
Inhibition of fructosamine formation ([1]; 5 mM): 9% | Inhibition of fructosamine formation ([1]; 10 mM): 30% | Inhibition of AGEs ([2]; 5 mM): 43% | Inhibition of AGEs ([2]; 10 mM): 70%

Molecule: O=C(/C=C/c1ccc(O)c(O)c1)NCCc1ccccc1 [CAPA, caffeic acid phenethyl amide]
Stability improvement compared to ester form ([6]; 25 °C): 118 fold | Stability improvement compared to ester form ([6]; 37 °C): 77 fold

Molecule: O=C(/C=C/c1ccc(O)c(O)c1)OCCc1ccccc1 [CAPE, caffeic acid phenethyl ester]
Stability in rat plasma ([6]; esterases ref 57): rapid decomposition

Molecule: O=C(O)/C=C/c1ccc(O)c(O)c1 [CA, Caffeic acid]
IC50 ([4]; mean ± SEM, triplicate): 34.3 ± 0.52 µM | Bioavailability [7]: 14.70% | Blood glucose lowering effect (C57BL/KsJ-db/db mice): significant blood glucose lowering effect | Caco-2 monolayer permeability (Caco-2 monolayer): poor

Molecule: EGCG palmitate
α-Glucosidase inhibition better than EGCG (α-glucosidase [8]): 52 times | α-Amylase inhibition better than EGCG (α-amylase): 4.5 times

Molecule: CCCCCCCCCCCCCCCCNC(=O)/C=C/c1ccc(O)c(O)c1 [CA16, (E)-3-(3,4-Dihydroxyphenyl)-N-hexadecylacrylamide]
IC50 [3]: 58.4 ± 2.68 µM | IC50 ([4]; mean ± SEM, triplicate): 15.1 ± 0.3 µM | IC50 (α-glucosidase [5]): 24.8 ± 0.46 µM

Molecule: CCCCCCCCCCCCNC(=O)/C=C/c1ccc(O)c(O)c1 [CA12, (E)-3-(3,4-Dihydroxyphenyl)-N-dodecylacrylamide]
IC50 [3]: 72.8 ± 1.83 µM | IC50 ([4]; mean ± SEM, triplicate): 16.4 ± 0.48 µM | IC50 (α-glucosidase [5]): 17.4 ± 0.87 µM

Molecule: CCCCCCCCCCCCCCNC(=O)/C=C/c1ccc(O)c(O)c1 [CA14, (E)-3-(3,4-Dihydroxyphenyl)-N-tetradecylacrylamide]
IC50 [3]: 27 ± 0.83 µM | Antioxidant activity relative to 15c ([4]; ratio of DPPH IC50 values, vs 15c): 1.2 fold | Antioxidant activity relative to CA ([4]; ratio of DPPH IC50 values, vs CA): 2.5 times | Antioxidant activity relative to Vitamin C ([4]; ratio of DPPH IC50 values, vs Vitamin C): 2.3 fold | IC50 ([4]; mean ± SEM, triplicate): 14 ± 0.38 µM | Inhibition of fructosamine formation ([1]; 5 mM): 33% | Inhibition of fructosamine formation ([1]; 10 mM): 70% | Stability under physiological conditions (degradation by LC-MS) [9]: did not exhibit any degradation | Inhibition of AGEs ([2]; 5 mM): 44% | Inhibition of AGEs ([2]; 10 mM): 79% | Cytotoxicity (cell viability, MTT) (3T3-L1 cells): no significant cytotoxicity | IC50 (α-glucosidase [5]): 1.94 ± 0.06 µM | α-Glucosidase inhibition potency relative to parent CA (α-glucosidase [5]; ratio of IC50 values, vs CA): 6392 times | α-Glucosidase inhibition potency relative to acarbose (α-glucosidase [5]; ratio of IC50 values, vs acarbose): 113 times

Results, then the molecule that gave them:

IC50 [3]: > 500 µM | IC50 ([4]; mean ± SEM, triplicate): 23.4 ± 0.77 µM | IC50 (α-glucosidase [5]): 19.1 ± 0.64 µM
Molecule: CCCCCCCCCCNC(=O)/C=C/c1ccc(O)c(O)c1 [CA10, (E)-3-(3,4-Dihydroxyphenyl)-N-decylacrylamide]

(IC50 ± SEM) Antioxidant activity (DPPH radical) ([4]; mean ± SEM, triplicate): No activity
Molecule: C[C@H]1O[C@H](O[C@H]2[C@H](O)[C@@H](O)[C@@H](O[C@H]3[C@H](O)[C@@H](O)C(O)O[C@@H]3CO)O[C@@H]2CO)[C@H](O)[C@@H](O)[C@@H]1N[C@H]1C=C(CO)[C@@H](O)[C@H](O)[C@H]1O (stereo partly shown) [Acarbose, reference compound]

IC50 [3]: > 500 µM | IC50 ([4]; mean ± SEM, triplicate): 20.8 ± 0.45 µM | IC50 (α-glucosidase [5]): 38 ± 1.57 µM
Molecule: CCCCNC(=O)/C=C/c1ccc(O)c(O)c1 [CA4, (E)-3-(3,4-Dihydroxyphenyl)-N-butylacrylamide]

(IC50 ± SEM) α-Amylase inhibition ([3]; mean ± SEM, triplicate): No activity | IC50 ([4]; mean ± SEM, triplicate): 32.7 ± 0.47 µM | (IC50 ± SEM) α-Glucosidase inhibition (α-glucosidase [5]; mean ± SEM, triplicate): No activity
Molecule: O=C1O[C@H]([C@@H](O)CO)C(O)=C1O [Vitamin C, L-ascorbic acid, reference compound]

IC50 [3]: > 500 µM | IC50 ([4]; mean ± SEM, triplicate): 24.3 ± 0.58 µM | IC50 (α-glucosidase [5]): 13.7 ± 0.44 µM
Molecule: CCCCCCCCNC(=O)/C=C/c1ccc(O)c(O)c1 [CA8, (E)-3-(3,4-Dihydroxyphenyl)-N-octylacrylamide]

IC50 [3]: > 500 µM | IC50 ([4]; mean ± SEM, triplicate): 23.7 ± 0.59 µM | IC50 (α-glucosidase [5]): 51.5 ± 2.36 µM
Molecule: CCCCCCNC(=O)/C=C/c1ccc(O)c(O)c1 [CA6, (E)-3-(3,4-Dihydroxyphenyl)-N-hexylacrylamide]
